Data reported in PubChem BioAssay AID624082 (The Scripps Research Institute Molecular Screening Center, 2012).
Activity calls are given as the source filed them.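 Rule for the calls: active = MIC showing a fourfold drop that lands at or below 10 µM; inactive = fourfold-lowered MIC still above 10 µM.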

Tests used:
[1] = tested on: K. pneumoniae BAA-2146 NDM-1, imipenem synergy, growth MIC; assay: imipenem potentiation against NDM-1 K. pneumoniae, late-stage follow-up, VIM-2 MBL inhibitor project, BAA-2146, NDM-1 transformed, nonselective, MIC fold reduction (AID 624082)
Outline: (§1)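 Material: Log-phase bacterial culture in a checkerboard broth microdilution | Probe or stimulus: Imipenem, two-fold titration series | Dosing: Test compound two-fold serial titration, crossed with imipenem titration | Times: Aerobic incubation of inoculated wells, at least 18 h, 37 °C | Evaluation: MIC per CLSI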

[2] = as above; details: K. pneumoniae BAA-2146 NDM-1, imipenem synergy, growth MIC; measured here: max imipenem fold potentiation; stronger effect = higher value
Outline: as §1

| SMILES | MIC [1] | fold potentiation [2] |
| --- | --- | --- |
| O=C(CN1C(=O)/C(=C/c2c(Cl)cccc2Cl)SC1=S)NN1CCN(C(=O)c2ccccc2)CC1 | > 50 µM (inactive) |  |
| CC(=O)N1CCN(NC(=O)CN2C(=O)/C(=C/c3c(Cl)cccc3Cl)SC2=S)CC1 | > 50 µM (inactive) |  |
| O=C(CN1C(=O)/C(=C/c2c(Cl)ccc(Cl)c2Cl)SC1=S)NN1CCCCC1 | > 50 µM (inactive) |  |
| O=C(CN1C(=O)/C(=C/c2c(Cl)cccc2Cl)SC1=S)NN1CCNCC1 | > 50 µM (inactive) |  |
| CN1CCN(NC(=O)CN2C(=O)/C(=C/c3c(C(F)(F)F)ccc(Cl)c3Cl)SC2=S)CC1 | > 50 µM (inactive) | 2 |
| O=C(CN1C(=O)/C(=C/c2c(Cl)ccc(Cl)c2Cl)SC1=S)NCc1ccccn1 | > 50 µM (inactive) |  |
| CC(C)(C)OC(=O)N1CCN(NC(=O)CN2C(=O)/C(=C/c3c(Cl)cccc3Cl)SC2=S)CC1 | > 100 µM (inactive) |  |
| CCN(CC)OC(=O)CN1C(=O)/C(=C/c2c(Cl)cccc2Cl)SC1=S | > 100 µM (inactive) |  |
| O=C(O)CN1C(=O)/C(=C/c2c(F)cccc2C(F)(F)F)SC1=S | > 50 µM (inactive) |  |
| O=C(CN1C(=O)/C(=C/c2c(Cl)ccc(Cl)c2Cl)SC1=S)NN1CCNCC1 | > 50 µM (inactive) | 2 |
| CN1CCN(NC(=O)CN2C(=O)/C(=C/c3c(Cl)cccc3Cl)SC2=S)CC1 | > 100 µM (inactive) | 2 |
| CN1CCN(NC(=O)CN2C(=O)/C(=C/c3c(F)cccc3C(F)(F)F)SC2=S)CC1 | > 50 µM (inactive) | 2 |
| CN1CCN(NC(=O)CN2C(=O)/C(=C/c3c(F)cccc3Cl)SC2=S)CC1 | > 50 µM (inactive) | 2 |
| CN1CCN(NC(=O)CN2C(=O)/C(=C/c3c(Cl)ccc(Cl)c3Cl)SC2=S)CC1 | > 50 µM (inactive) | 2 |
| CN1CCN(C(=O)CN2C(=O)/C(=C/c3c(Cl)ccc(Cl)c3Cl)SC2=S)CC1 | > 50 µM (inactive) |  |
| CC(C)(C)OC(=O)N1CCN(NC(=O)CN2C(=O)/C(=C/c3c(Cl)ccc(Cl)c3Cl)SC2=S)CC1 | > 50 µM (inactive) |  |
| O=C(CN1C(=O)/C(=C/c2c(Cl)cccc2Cl)SC1=S)NN1CCN(Cc2ccccc2)CC1 | > 50 µM (inactive) |  |
| O=C(CN1C(=O)/C(=C/c2c(Cl)cccc2Cl)SC1=S)NCc1ccccn1 | > 100 µM (inactive) |  |
| O=C(O)CN1C(=O)/C(=C/c2c(Cl)cccc2Cl)SC1=S | > 100 µM (inactive) |  |
| CC(C)N1CCN(NC(=O)CN2C(=O)/C(=C/c3c(Cl)cccc3Cl)SC2=S)CC1 | > 50 µM (inactive) |  |
| CN1CCN(NC(=O)CN2C(=O)/C(=C/c3c(Cl)ccc(C(F)(F)F)c3Cl)SC2=S)CC1 | > 50 µM (inactive) | 2 |
